Test results from ChEMBL document CHEMBL1629641, “An important site in PBP2x of penicillin-resistant clinical isolates of Streptococcus pneumoniae: mutational analysis of Thr338” (2009).
≈ marks a conversion by molar mass, not a printed value.

Columns and labels:
Settings in all cases: R6, 48 h
Streptococcus pneumoniae [1] = test: Antimicrobial activity against Streptococcus pneumoniae R6 harboring PBP2x T338G mutant gene after 48 hrs by agar dilution method; assay type: functional
Method in brief: (§1)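 Agar dilution on blood agar plates (D-agar with 3% defibrinated sheep blood), natural atmosphere, inoculated with cells from exponentially growing cultures in C-medium with 0.2% yeast extract grown at 37°C without aeration; narrow range of antibiotic concentrations to detect subtle susceptibility differences; MIC read after 48 h at 37°C.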

Streptococcus pneumoniae [2] = test: Antimicrobial activity against streptomycin-resistant Streptococcus pneumoniae R6 harboring PBP2x T338G and PBP1a2349 mutant gene after 48 hrs by agar dilution method; assay type: functional; method in brief: as §1
Streptococcus pneumoniae [3] = test: Antimicrobial activity against Streptococcus pneumoniae R6 harboring PBP2x T338G mutant gene, disruption at PBP1a and aad9 disruption in CiaR gene after 48 hrs by agar dilution method; assay type: functional; method in brief: as §1
Streptococcus pneumoniae [4] = test: Antimicrobial activity against Streptococcus pneumoniae R6 harboring PBP2x T338P mutant gene, disruption at PBP1a and aad9 disruption in CiaR gene after 48 hrs by agar dilution method; assay type: functional; method in brief: as §1
Streptococcus pneumoniae [5] = test: Antimicrobial activity against Streptococcus pneumoniae R6 after 48 hrs by agar dilution method; assay type: functional; method in brief: as §1
Streptococcus pneumoniae [6] = test: Antimicrobial activity against Streptococcus pneumoniae R6 harboring wild type PBP2x, disruption in PBP1a and aad9 disruption in CiaR gene after 48 hrs by agar dilution method; assay type: functional; method in brief: as §1
Streptococcus pneumoniae [7] = test: Antimicrobial activity against streptomycin- resistant Streptococcus pneumoniae R6 harboring PBP2x2349 mutant gene and Janus disruption at PBP1a after 48 hrs by agar dilution method; assay type: functional; method in brief: as §1
Streptococcus pneumoniae [8] = test: Antimicrobial activity against Streptococcus pneumoniae R6 harboring PBP2x2349 mutant gene after 48 hrs by agar dilution method; assay type: functional; method in brief: as §1
Streptococcus pneumoniae [9] = test: Antimicrobial activity against Streptococcus pneumoniae R6 harboring PBP2x T338P mutant gene after 48 hrs by agar dilution method; assay type: functional; method in brief: as §1
Streptococcus pneumoniae [10] = test: Antimicrobial activity against Streptococcus pneumoniae R6 harboring PBP2x T338A mutant gene, disruption at PBP1a and aad9 disruption in CiaR gene after 48 hrs by agar dilution method; assay type: functional; method in brief: as §1
Streptococcus pneumoniae [11] = test: Antimicrobial activity against Streptococcus pneumoniae R6 harboring PBP2x2349 and PBP1a2349 mutant gene after 48 hrs by agar dilution method; assay type: functional; method in brief: as §1
Streptococcus pneumoniae [12] = test: Antimicrobial activity against Streptococcus pneumoniae R6 harboring PBP2x T338A mutant gene after 48 hrs by agar dilution method; assay type: functional; method in brief: as §1
Streptococcus pneumoniae [13] = test: Antimicrobial activity against streptomycin-resistant Streptococcus pneumoniae R6 harboring PBP2x T338G mutant gene and Janus disruption at PBP1a after 48 hrs by agar dilution method; assay type: functional; method in brief: as §1
Streptococcus pneumoniae [14] = test: Antimicrobial activity against Streptococcus pneumoniae R6 harboring PBP2x T338G mutant gene, disruption at PBP1a and aad9 disruption in CiaR gene after 48 hrs by agar dilution method

| Compound | MIC (Streptococcus pneumoniae [1]) | MIC (Streptococcus pneumoniae [2]) | MIC (Streptococcus pneumoniae [3]) | MIC (Streptococcus pneumoniae [4]) | MIC (Streptococcus pneumoniae [5]) | MIC (Streptococcus pneumoniae [6]) | MIC (Streptococcus pneumoniae [7]) | MIC (Streptococcus pneumoniae [8]) | MIC (Streptococcus pneumoniae [9]) | MIC (Streptococcus pneumoniae [10]) | MIC (Streptococcus pneumoniae [11]) | MIC (Streptococcus pneumoniae [12]) | MIC (Streptococcus pneumoniae [13]) | MIC (Streptococcus pneumoniae [14]) |
| --- | --- | --- | --- | --- | --- | --- | --- | --- | --- | --- | --- | --- | --- | --- |
| CO/N=C(\C(=O)N[C@@H]1C(=O)N2C(C(=O)O)=C(COC(C)=O)CS[C@H]12)c1csc(N)n1 [CEFOTAXIME] | 0.045 µg/mL (≈ 0.0988 µM) | 0.03 µg/mL (≈ 0.0659 µM) | 0.055 µg/mL (≈ 0.121 µM) | 0.045 µg/mL (≈ 0.0988 µM) | 0.02 µg/mL (≈ 0.0439 µM) | 0.025 µg/mL (≈ 0.0549 µM) | 0.2 µg/mL (≈ 0.439 µM) | 0.3 µg/mL (≈ 0.659 µM) | 0.04 µg/mL (≈ 0.0878 µM) | 0.045 µg/mL (≈ 0.0988 µM) | 1 µg/mL (≈ 2.2 µM) | 0.035 µg/mL (≈ 0.0768 µM) | 0.03 µg/mL (≈ 0.0659 µM) |  |
| Cc1onc(-c2ccccc2)c1C(=O)N[C@@H]1C(=O)N2[C@@H]1SC(C)(C)[C@@H]2C(=O)O [OXACILLIN] | 0.25 µg/mL (≈ 0.623 µM) | 0.16 µg/mL (≈ 0.399 µM) | 0.25 µg/mL (≈ 0.623 µM) | 0.24 µg/mL (≈ 0.598 µM) | 0.08 µg/mL (≈ 0.199 µM) | 0.08 µg/mL (≈ 0.199 µM) | 0.95 µg/mL (≈ 2.37 µM) | 1 µg/mL (≈ 2.49 µM) | 0.23 µg/mL (≈ 0.573 µM) | 0.2 µg/mL (≈ 0.498 µM) | 0.85 µg/mL (≈ 2.12 µM) | 0.18 µg/mL (≈ 0.448 µM) | 0.21 µg/mL (≈ 0.523 µM) |  |
| CC1(C)S[C@@H]2[C@H](NC(=O)Cc3ccccc3)C(=O)N2[C@H]1C(=O)O [PENICILLIN G] | 0.03 µg/mL (≈ 0.0897 µM) | 0.02 µg/mL (≈ 0.0598 µM) | 0.025 µg/mL (≈ 0.0748 µM) |  | 0.02 µg/mL (≈ 0.0598 µM) | 0.02 µg/mL (≈ 0.0598 µM) | 0.04 µg/mL (≈ 0.12 µM) | 0.04 µg/mL (≈ 0.12 µM) | 0.03 µg/mL (≈ 0.0897 µM) | 0.04 µg/mL (≈ 0.12 µM) | 0.035 µg/mL (≈ 0.105 µM) | 0.03 µg/mL (≈ 0.0897 µM) | 0.02 µg/mL (≈ 0.0598 µM) | 0.025 µg/mL (≈ 0.0748 µM) |
| CCN1CCN(C(=O)N[C@@H](C(=O)N[C@@H]2C(=O)N3[C@@H]2SC(C)(C)[C@@H]3C(=O)O)c2ccccc2)C(=O)C1=O [PIPERACILLIN] | 0.1 µg/mL (≈ 0.193 µM) | 0.06 µg/mL (≈ 0.116 µM) | 0.08 µg/mL (≈ 0.155 µM) | 0.06 µg/mL (≈ 0.116 µM) | 0.04 µg/mL (≈ 0.0773 µM) | 0.06 µg/mL (≈ 0.116 µM) | 0.12 µg/mL (≈ 0.232 µM) | 0.12 µg/mL (≈ 0.232 µM) | 0.06 µg/mL (≈ 0.116 µM) | 0.11 µg/mL (≈ 0.213 µM) | 0.11 µg/mL (≈ 0.213 µM) | 0.09 µg/mL (≈ 0.174 µM) | 0.09 µg/mL (≈ 0.174 µM) |  |
